Sampled rows, rich in hits. Any-hit rate of the full collection: about 11%.
S1P1 ag-PAM – agonists and agonism potentiators of human S1P1 receptor. P21453. S1P1 CRE-bla cells, forskolin, beta-lactamase FRET, potentiator mode; S1P1 agonist co-added at EC20, 2 nM; 100% = saturating reference agonist, 0% = basal. activation, % at 9.5 µM. 56,000 compounds, 0.57% hits;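 active = activation above a cutoff set at the mean activation of all tested compounds plus 3 SD, cut at about 54% in these data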;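 also: forskolin at 4 µM as EC80 and the EC20 agonist is SEW2871; 100% = SEW2871 at its EC100 plus forskolin at EC80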
D1 mod – allosterically modulates the human D1 dopamine receptor. HEK293 D1, CRE-luciferase, dopamine EC30 potentiation; actives deviate in either direction. B-score at 10 µM. 58,000 compounds, 5.9% hits;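 active = luminescence count or its row- and column-corrected plate score outside the 99.7% band of the plate's sample wells, on either side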
Target sequence (P21728 whole entry, looked up): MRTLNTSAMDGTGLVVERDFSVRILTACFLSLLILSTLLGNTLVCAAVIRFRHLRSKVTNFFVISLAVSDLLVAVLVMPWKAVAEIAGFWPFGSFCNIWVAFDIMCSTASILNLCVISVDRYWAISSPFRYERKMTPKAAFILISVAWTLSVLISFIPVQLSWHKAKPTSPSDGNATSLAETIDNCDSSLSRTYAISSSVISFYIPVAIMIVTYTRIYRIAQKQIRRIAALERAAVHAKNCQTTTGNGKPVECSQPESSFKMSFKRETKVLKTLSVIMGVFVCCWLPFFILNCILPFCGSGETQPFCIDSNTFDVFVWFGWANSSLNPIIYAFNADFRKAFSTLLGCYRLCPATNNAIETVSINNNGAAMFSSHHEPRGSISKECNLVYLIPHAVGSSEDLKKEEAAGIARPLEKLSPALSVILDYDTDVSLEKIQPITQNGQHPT
M1 antag – M1 muscarinic receptor (rat) antagonism; B-score at 10 µM; AID 628; 64,000 compounds, 3.4% hits; CHO-M1 cells, Fluo-4 calcium, ACh EC80 antagonist mode; active compounds read low;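 active = calcium fluorescence response, raw or row-and-column corrected B-score, differing from the plate sample mean either way at a set confidence level, mostly lower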
S1P3 ag – activates the human S1P3 receptor; Q99500; S1P3 NFAT-BLA reporter cells, agonism, FRET ratio; relative to 1 µM S1P, basal subtracted; activation, % at 4.5 µM; 60,000 compounds, 0.1% hits; AID 373;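 active = activation above the screen-wide mean plus 3 SD, cut at about 4.5% in these data, passing the limit was not always enough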
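Assay system: stable CHO line with human S1P3, Gα16, NFAT-BLA reporter; Detection: FRET β-lactamase substrate fluorescence, excitation 405 nm, 460/535 nm emission ratio, background-subtracted; Read-out: percent activation versus median 1 µM S1P response, basal-subtracted, per plate; Incubation: cells plated overnight, compound 4 h 37 °C, substrate 2 h RT.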
M1 ag – M1 muscarinic receptor agonism | CHO-M1 cells, Fluo-4 calcium fluorescence, agonist mode; active compounds read high | 64,000 compounds, 3% hits | B-score at 10 µM | AID 626;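 active = fluorescence rise, raw or as B-score row- and column-corrected plate score, outside the 99.7% band of its plate's samples, either direction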
M1 ag confirm – confirmation of rat M1 muscarinic receptor agonists; shares compounds with M1 ag; CHO-M1 cells, Fluo-4 calcium fluorescence, agonist mode; actives lie on both sides; fluorescence change (max-min) at 10 µM; 1,700 compounds, 19% hits;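 active = fluorescence change differs from the solvent-only DMSO control mean at a set confidence level in both duplicate runs; inconclusive = differs from solvent-only control mean in just one of two runs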;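 also: an EC20 dose of acetylcholine follows compound addition during the same imaging run; raw fluorescence intensity difference in instrument units with no normalization to controls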
M4 ag counter – activates rat M4 receptor in counter-screen for M1 agonists; shares compounds with M1 ag; CHO M4/Gqi5 cells, Fluo-4 calcium fluorescence, agonist mode; actives lie on both sides; fluorescence change (max-min) at 10 µM; 1,700 compounds, 9% hits;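 active = fluorescence change differing from the plate's solvent-only control wells at 99.7% confidence in both duplicates, whether higher or lower; inconclusive = differs from solvent controls in only one of two duplicates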
* hit, by the source's call; ? = inconclusive; · = no result shown.

SMILES | S1P1 ag-PAM | D1 mod | M1 antag | S1P3 ag | M1 ag | M1 ag confirm | M4 ag counter
CCOC(=O)N1CCN(C(=O)c2nn(-c3cc(OC)cc(OC)c3)c(=O)c3ccccc23)CC1 | -14.9 | -1.73 | 0.38 | 64.3 | 6.36* | -2.25 | ?
Cc1cc(C)nc(SCc2nnc(SCC(=O)Nc3cc(C(F)(F)F)ccc3Cl)o2)n1 | 5.3 | 0.151 | · | -1.0 | · | · | ·
Cn1c(Br)nc2c1c(=O)n(CC(O)COc1ccccc1)c(=O)n2C (centres undefined) | -7.1 | 0.13 | 0.749 | -0.6 | 0.12 | · | ·
Cc1csc(NC(=O)c2sc3nc(-c4cccs4)ccc3c2N)n1 | · | -2.84* | -1.29 | -1.0 | 54.1* | ? | ?
O=C(c1cccc2ccccc12)N1CCC(N2CCN(c3ccccc3)CC2)CC1 | 7.7 | -1.13 | 0.53 | -3.2 | -0.309 | · | ·
COc1cccc2c(=O)n(CC(=O)N3CCCc4ccccc43)ccc12 | -0.6 | -0.258 | 0.322 | -0.8 | -1.33 | · | ·
Cc1onc(-c2ccccc2)c1C(=O)OCC(=O)c1ccccc1 | -11.4 | -1.86 | -0.317 | -0.7 | 0.0826 | · | ·
CCCCN(CCCC)c1nc2ccccc2nc1C(C#N)C(=O)NCCCOC (centres undefined) | 3.1 | 1.25 | -15.6* | 0.1 | 434* | 2697* | 2698*
COc1ccc2cc(C(=O)NCc3ccco3)c(=Nc3ccc(C(=O)O)cc3)oc2c1 | -11.0 | 1.77 | -0.02 | -0.6 | 2.7* | ? | -68.1
COc1ccc(OC)c(NC(=O)CSc2nnc(N)s2)c1 | 4.4 | · | -0.0511 | 0.1 | 0.0018 | · | ·
COC(=O)c1ccc2c(c1)N(Cc1nc(-c3ccc(Cl)cc3)oc1C)C(=O)C1CCCN21 (centres undefined) | -45.5 | -0.317 | 0.511 | -0.9 | -0.208 | · | ·
O=C(CN(Cc1ccc2c(c1)OCO2)C(=O)CSc1nc2ccccc2o1)NC1CCCCC1 | 3.9 | -0.0216 | -0.172 | -0.3 | 0.453 | · | ·
Cc1c(Cc2ccccc2)sc(N)c1C(N)=O | 5.4 | 0.573 | -0.0736 | -1.9 | 8.76* | 0.133 | -25.6
COc1ccccc1CC(=O)N1CCN(c2cccc(C(F)(F)F)c2)CC1 | · | -0.46 | -0.37 | -1.0 | 3.1 | · | ·
O=C(c1ncc[nH]1)c1ccco1 | 14.8 | 0.631 | 0.127 | -1.4 | 3.55* | -12 | -18.2
COc1ccccc1N1CCN(C(=O)c2cc(-c3ccc(C)cc3)on2)CC1 | -34.0 | 0.0361 | -0.299 | 0.6 | -0.0308 | · | ·
Cn1cc(C(=O)c2ccc(F)cc2)cc1-c1nc2ccccc2n1C | -17.2 | -0.592 | -1.98 | 0.3 | 3.22* | -8.46 | ?
O=C(NC1CCCC1)C(c1cccs1)N(CC1CCCO1)C(=O)Cc1cccs1 (centres undefined) | 3.8 | · | · | -1.5 | · | · | ·
Cc1nc2sccn2c1-c1csc(NCc2ccccc2)n1 | 112.9* | -1.66 | -1.6 | -1.0 | 8.32* | -10.3 | ?
COC(=O)/C=c1\sc2n(c1=O)C(C)=CC(C)(C)N=2 | 11.2 | · | 0.391 | -1.5 | 5.62* | -12 | -44.4
CCCCCCc1c(O)c2ccccc2[nH]c1=O | 1.1 | 0.111 | -0.655 | -1.1 | 12.7* | -10.2 | -40.5
CCN(CC)c1nc2ccccc2nc1C(C#N)C(=O)NCCc1ccccc1 (centres undefined) | -18.6 | 0.0193 | -1.03 | 0.4 | 219* | 2068* | 1724*
Cc1nnc(Sc2nc3c(c(=O)[nH]c(=O)n3C)n2Cc2ccccc2Cl)s1 | -4.1 | 1.4 | 0.674 | -0.7 | -0.0377 | · | ·
CCOC(=O)N1CCC(n2c(SCC(=O)NCc3ccccc3)nc3ccccc3c2=O)CC1 | · | · | -1.03 | · | 3.64* | -6.29 | -10.9
CC12CC(NC(=O)N1c1cccc(C(=O)NCc3ccc4c(c3)OCO4)c1)c1cc(Cl)ccc1O2 (centres undefined) | · | -0.0412 | -0.724 | · | 2.23* | ? | -50
SMILES | S1P1 ag-PAM | D1 mod | M1 antag | S1P3 ag | M1 ag | M1 ag confirm | M4 ag counter
Cn1c(SCC(=O)NCc2ccc3c(c2)OCO3)nc2scc(-c3cccs3)c2c1=O | -8.6 | -0.765 | 0.639 | -0.9 | 0.132 | · | ·
CC(=O)N1CCc2cc(S(=O)(=O)Nc3cccc(C(F)(F)F)c3)ccc21 | · | -1.34 | -0.979 | · | 5.07* | -11.3 | -33.9
Cc1noc(/C=C/c2ccco2)c1S(=O)(=O)N1CCC(C(=O)N2c3ccccc3CC2C)CC1 (centres undefined) | -14.5 | · | -0.396 | -0.3 | -0.607 | · | ·
CCOC(=O)C1CCCn2c1nc1sc3c(c1c2=O)CCCC3 (centres undefined) | -12.4 | 0.446 | -0.56 | -0.5 | 0.651 | · | ·
COc1cc(C2C(C(=O)c3ccco3)=C(O)C(=O)N2CCc2ccccc2)ccc1O (centres undefined) | · | · | -1.36 | · | 88.9* | -9.39 | -29.9
O=C(O)c1cc(O)c2c(c1)C(=O)c1cccc(O)c1C2=O | -5.4 | 1.5 | -0.0907 | 0.7 | 67.5* | 189* | ?
COc1ccc(CCn2c(-c3ccco3)nc3nc4ccccc4nc32)cc1 | -9.0 | 0.753 | -0.00813 | -0.2 | 3.51* | -7.12 | -11.8
COC(=O)CNc1nc(-c2cccnc2)nc2ccccc12 | -10.1 | · | -0.51 | 0.1 | 1.97 | · | ·
Cn1c(=O)c2c(nc(N3CCN(Cc4ccccc4)CC3)n2CCCc2ccccc2)n(C)c1=O | -24.5 | -0.448 | 0.0127 | 0.0 | 4.17* | -5.18 | -9.54
N#Cc1nc(COc2ccccc2)oc1NCCN1CCOCC1 | · | -1.13 | 0.0861 | · | 0.65 | · | ·
Cc1noc(C)c1CSCC(=O)OCC(=O)NC1CCCCC1 | · | 0.00547 | 0.812 | · | 0.556 | · | ·
O=C(NCCn1cccc1)c1cccc2ccccc12 | 12.3 | -0.22 | -0.0133 | -1.5 | 5.68* | -30.8* | -54
CCOC(=O)N1CCC(n2c(SCC(=O)Nc3ccccc3OC)nc3ccccc3c2=O)CC1 | · | -0.248 | -0.133 | · | 1.75 | · | ·
CCN(CC)S(=O)(=O)c1ccc(C(=O)OCn2nnc3ccccc3c2=O)cc1 | -18.4 | -0.999 | 0.219 | -1.1 | 6.24* | -18.3 | ?
Cc1cc(Nc2ccc(Br)c(C)c2)n2nc(C)nc2n1 | -38.8 | · | -0.00118 | -0.7 | 4.67* | ? | -38.6
COC(=O)CSc1nnc(-c2ccncc2)n1N | · | 0.0276 | 1.88 | · | 4.49* | ? | -46.2
COc1cc(C(=O)Nc2cc(C)ccn2)cc(OC)c1OC | -14.6 | 1.67 | -0.00996 | -1.6 | -0.214 | · | ·
COc1[nH]c(/N=C/c2ccccc2)c(C#N)c1C#N | 3.2 | -1.13 | -0.387 | 0.3 | 10.4* | ? | 39.3
O=C(COC(=O)c1cncc(Br)c1)NCCC1=CCCCC1 | -3.3 | -0.345 | -0.178 | -0.3 | -0.317 | · | ·
Cc1nc2c(c(=O)n1CC1CCCO1)c1nc3ccccc3nc1n2Cc1ccc2c(c1)OCO2 (centres undefined) | 6.4 | · | 0.234 | -3.8 | -0.716 | · | ·
CC(=O)Nc1c(-c2ccccc2)nc2ncccn12 | -25.4 | 0.529 | 0.132 | 0.6 | -0.487 | · | ·
Cc1nc2sc3c(c2c2nc(-c4ccco4)nn12)CC(C)(C)OC3 | -8.0 | -0.315 | · | -0.4 | · | · | ·
